This is an account of results in PMC6263940 (Nature chemical biology, 2018).

The target in assay [1] is T1, serine hydrolases in THP-1 cells (Homo sapiens, UniProt P08910).
T1 sequence (P08910 1-425): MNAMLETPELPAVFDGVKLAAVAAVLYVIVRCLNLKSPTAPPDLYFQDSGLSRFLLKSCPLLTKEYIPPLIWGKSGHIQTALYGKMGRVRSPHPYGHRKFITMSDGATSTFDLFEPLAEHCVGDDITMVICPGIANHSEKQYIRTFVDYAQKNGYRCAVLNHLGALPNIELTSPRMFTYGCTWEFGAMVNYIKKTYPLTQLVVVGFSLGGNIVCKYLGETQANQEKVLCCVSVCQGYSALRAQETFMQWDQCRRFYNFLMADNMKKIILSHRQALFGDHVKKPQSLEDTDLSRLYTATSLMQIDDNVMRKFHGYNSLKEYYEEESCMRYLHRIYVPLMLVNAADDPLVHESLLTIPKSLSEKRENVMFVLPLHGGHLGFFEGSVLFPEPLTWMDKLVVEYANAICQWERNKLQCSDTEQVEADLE
The experiment in a line: ABPP-SILAC. Type of assay: cell-based.

Assay [2] concerns serine hydrolases in THP-1 cells. The experiment in a line: ABPP-SILAC. Type of assay: cell-based, human. Particulars: 1 μM, 4 h, THP-1 cells.
In a further assay the test system is THP-1 cells. Put plainly: Targeted LC-MS of. The following applies: 4 h. The format is cell-based, human. Put shortly: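 THP-1 cells (6 million in 10 mL) incubated with test compound or DMSO for 4 h at 37 °C, 5% CO₂. Cells washed twice with ice-cold DPBS and stored at −80 °C, then analysed by targeted LC-MS metabolomics for lyso-PS and PS species.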
Assay [3] concerns the target T2, ABHD12 (Homo sapiens, UniProt Q8N2K0).
T2 sequence (Q8N2K0 1-398): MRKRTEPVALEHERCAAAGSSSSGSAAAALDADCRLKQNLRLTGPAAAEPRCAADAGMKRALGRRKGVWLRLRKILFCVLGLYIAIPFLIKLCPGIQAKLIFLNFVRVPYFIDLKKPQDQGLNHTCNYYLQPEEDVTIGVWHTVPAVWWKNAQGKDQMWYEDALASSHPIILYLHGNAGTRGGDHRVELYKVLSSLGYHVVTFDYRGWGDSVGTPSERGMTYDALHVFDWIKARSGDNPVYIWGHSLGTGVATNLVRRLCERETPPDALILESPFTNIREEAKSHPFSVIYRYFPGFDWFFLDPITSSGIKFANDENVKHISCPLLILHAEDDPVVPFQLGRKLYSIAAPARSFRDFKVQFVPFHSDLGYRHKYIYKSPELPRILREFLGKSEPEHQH
Type of assay: cell-based. Put shortly:
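THP-1 cells (6 million in 10 mL) given test compound (1–1000 nM) or DMSO for 4 h at 37 °C, 5% CO₂, then washed twice in ice-cold DPBS. Membrane proteome incubated with 17:1 lyso-PS (100 μM final), 20 min, 37 °C. Readout is the LC-MS 17:1 FFA/15:0 FFA ratio minus the JJH350 (10 μM)-treated membrane background. IC50 fitted as log(inhibitor) vs normalized response.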

Another assay has as its system C57BL/6 mice. The experiment in a line: Targeted LC-MS of brain lipid content of treated mice. Type of assay: in vivo, mouse. A digest of the protocol:
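Mice received test compound or vehicle i.p. (single doses, 24 h; or 30 mg/kg time course), orally (24 h), or 30 mg/kg daily p.o. for four weeks (8-month-old mice). Brains harvested after isoflurane and cervical dislocation; lipids measured by targeted LC-MS. ABHD12(+/+) and (−/−) brains serve as reference; chronic data given as mean ± SEM.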

Assay [4] concerns the target T2, ABHD12. Put plainly: Gel-based competitive ABPP. Type of assay: cell-based. Particulars: 24 h treatment, JJH350 probe. Put shortly:
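PBMCs collected from the gradient interface, red cells lysed (5 min, room temperature) and plated in DPBS at 2.26 × 10⁵ cells/cm²; adherent monocytes attach within 1–2 h. After in situ treatment, proteome (1 mg/mL) labelled with JJH350 (2 μM final, 45 min, 37 °C), clicked and run on gel. ABHD12 band intensity is normalised to the control sample (100%).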

The target in assay [5] is T2, ABHD12. The experiment in a line: In situ treatment of THP-1 cells, competitive gel-based ABPP with JJH350 probe. The format is cell-based. Particulars: 1 μM, 4 h in situ. Put shortly: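 Whole THP-1 cells exposed to test compound or DMSO for 4 h at 37 °C, 5% CO₂, then washed twice with ice-cold DPBS. Proteome (1 mg/mL) labelled with JJH350 (2 μM final, 45 min, 37 °C), clicked by CuAAC and resolved on gel. ABHD12 band intensity is expressed relative to the control-treated sample, set to 100%.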

Assay [6] addresses T3, ABHD12 (Mus musculus, UniProt Q99LR1).
T3 sequence (Q99LR1 1-398): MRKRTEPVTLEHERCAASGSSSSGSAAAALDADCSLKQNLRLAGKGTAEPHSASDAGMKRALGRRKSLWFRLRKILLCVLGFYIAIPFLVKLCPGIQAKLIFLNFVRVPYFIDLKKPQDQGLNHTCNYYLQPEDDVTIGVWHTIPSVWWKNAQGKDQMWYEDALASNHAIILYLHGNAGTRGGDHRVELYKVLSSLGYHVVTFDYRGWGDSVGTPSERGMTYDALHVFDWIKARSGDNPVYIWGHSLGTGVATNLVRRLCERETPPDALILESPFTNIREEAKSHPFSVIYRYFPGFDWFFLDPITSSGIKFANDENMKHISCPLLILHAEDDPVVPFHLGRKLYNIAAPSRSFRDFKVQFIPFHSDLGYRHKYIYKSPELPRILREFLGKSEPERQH
The experiment in a line: Ex vivo gel-based competitive ABPP. Type of assay: in vivo.

A word on the IC50: it is the concentration that gives 50% inhibition. A low value points to higher potency. For the compound `FC(F)(F)Oc1ccc(Oc2ccnc(N3CCC(NC(=S)Nc4cccnc4)CC3)c2Cl)c(Cl)c1` [DO264, N-3-pyridyl-N’-(1-[3-chloro-4-{2-chloro-4-(trifluoromethoxy)phenoxy}pyridine-2-yl]piperidin-4-yl)thiourea], the “inhibition of human ABHD2 in situ” value in assay [1] is given as “did not inhibit”. For the same compound, the “effect on activity of other serine hydrolases” value in assay [2] is listed as “without affecting the activity of other serine hydrolases”. Further, in the assay with THP-1 cells (0.001-1 μM), the “20:4 PS lipids of THP-1 cells” value was “concentration-dependent increase”. The “lyso-PS content of THP-1 cells” value in the assay with THP-1 cells (DO264 0.001-1 μM, (S)-DO271 1 μM) is listed as “substantial elevations”. The compound also returned an IC50 at ABHD12 [3] of 26 nM. Besides, in the assay on C57BL/6 mice (30 mg/kg, i.p., detectable by 4 h), the “time post-dosing at which brain lyso-PS changes were maximal” value was 24 h. Besides, the “brain 20:4 lyso-PI” value in the assay with C57BL/6 mice (30 mg/kg, p.o., 24 h) is on record as “increase”. Also, the “brain lyso-PS and 20:4 PS after chronic treatment” value in the assay with C57BL/6 mice (8-month-old mice, 30 mg/kg daily, p.o., four weeks) is recorded as “Substantial elevations”. The “brain lyso-PS species and select 20:4 PS species” value with C57BL/6 mice (DO264 1-60 mg/kg, (S)-DO271 60 mg/kg, i.p., 24 h) is “dose-dependently increased”. The “brain 2-AG” value in the assay on C57BL/6 mice (brain tissue of treated mice) was “did not show changes”. Also, in the assay on C57BL/6 mice (i.p., 24 h), the “dose at which maximal lyso-PS and 20:4 PS elevations were observed” value is reported as 30 mg/kg. Besides, on ABHD12 [4], the “ABHD12 activity in primary human macrophages” value is recorded as “inhibits ABHD12 activity”. Also, the “ABHD12 activity in THP-1 cells by competitive gel-based ABPP (in words)” value on ABHD12 [5] was “complete blockade”. In addition, on ABHD12 [6] (30 mg/kg, i.p.), the “brain ABHD12 activity at 48 h post-dosing” value is reported as “partial recovery” and the “time post-treatment over which inhibition of brain ABHD12 activity was observed” value fell in the range of 4 to 24 h. Also, at ABHD12 [6] (C57BL/6 mice, 30 and 60 mg/kg, i.p. (4 h or 24 h) or p.o. (4 h)), the “brain ABHD12 activity, ex vivo analysis with JJH350 probe” value was “complete inhibition”. Also, the “inhibition of ABHD12 in peripheral tissues of mice” value on ABHD12 [6] (i.p., 30 mg/kg, 4 h, FP-Rh and JJH350 probes) is “selectively inhibited”.
